Measurements from different studies.
Protocols differ between the studies behind these lines.
Target: BDNF/NT-3 growth factors receptor (NTRK2, Homo sapiens, UniProt Q16620)

Structure (SMILES)	test	setting	remaining binding
FC(F)(F)Oc1cccc(-c2cnc3ccc(-c4ccncc4)nn23)c1	cell-free assay, competition with immobilised ligand	5 µM	8.9%
CN(CCCC(F)(F)F)c1nccc(-c2cnn3ncccc23)n1	binding	1 µM	100%
COc1cnc(Nc2cccc(S(N)(=O)=O)c2)nc1N1CCN(c2ccccc2)C(=O)C1	binding, competition with immobilised ligand	1 µM	100%
CC(C)CC(=O)N1CCc2nc(-c3ccc(Br)cc3)nc(N(C)Cc3ccccc3)c2C1	cell-free assay, competition with immobilised ligand	0.1 µM	100%
CN(C)c1ncc(F)c(-c2cnn3ncccc23)n1	binding	1 µM	64%
O=C(O)[C@@H]1[C@@H](Cn2nnc3ccccc3c2=O)CC[C@H]1C(=O)c1ccc(OCCC2CCOCC2)cc1	cell-free assay, competition with immobilised ligand	1 µM	93%
Cc1cnc(Nc2ccc(C(=O)N3CCC(N4CCCC4)CC3)cc2)nc1-c1cc2ccccc2s1	binding, competition with immobilised ligand	1 µM	4.1%
COc1ncc2cc3ccccc3nc2c1C#N	cell-free assay, competition with immobilised ligand	5 µM	98%
F[C@@H]1CCN(c2nccc(-c3cnn4ncccc34)n2)C1	binding	1 µM	100%
CCCCN(CCCC)C(=O)CN1C[C@@H](c2cc(OC)c3c(c2)OCO3)[C@H](C(=O)O)[C@H]1CC(C)(C)CCC	cell-free assay, competition with immobilised ligand	1 µM	98.3%
C[C@@H](c1ccc(-n2cnc3c(N)ncnc32)cc1)N1CCc2nn(C)c(Cc3ccccc3)c2C1=O	binding, competition with immobilised ligand	0.1 µM	24%
O=C(c1ccc(Nc2nccc(-c3cc4ccccc4s3)n2)cc1)N1CCC(N2CCCC2)CC1	binding, competition with immobilised ligand	1 µM	59%
C[C@@H]1CCN(c2nccc(-c3cnn4ncccc34)n2)C1	binding	1 µM	72%
CN([C@@H]1CCc2c(CC(=O)O)c3cc(S(C)(=O)=O)ccc3n2C1)S(=O)(=O)c1ccc(F)cc1	cell-free assay, competition with immobilised ligand	1 µM	100%
Cc1cnn2ncc(-c3ccnc(N(C)C)n3)c2c1	binding	1 µM	84%
CNC(=O)[C@@H]1CC[C@@H](n2c(-c3ccc4cnccc4c3)nc3ccc(C(=O)NCc4cccc(C(N)=O)c4)cc32)C1	binding, competition with immobilised ligand	1 µM	100%
CSc1cccnc1N1CCN(Cc2nc3ccccc3[nH]2)CC1	cell-free assay, competition with immobilised ligand	1 µM	100%
N[C@H]1CCN(c2nccc(-c3cnn4ncccc34)n2)C1	binding	1 µM	100%
O=C(c1ccc(Nc2ncc(Cl)c(-c3cc4ccccc4s3)n2)cc1)N1CCC(N2CCCC2)CC1	binding, competition with immobilised ligand	1 µM	13%
CN(C)CC#Cc1ccc(OCCCc2sc(N3CCc4cccc(C(=O)Nc5nc6ccccc6s5)c4C3)nc2C(=O)O)c(F)c1	cell-free assay, competition with immobilised ligand	1 µM	100%
O=C(NCC1CCOCC1)c1n[nH]cc1NC(=O)c1c(F)cccc1F	binding, competition with immobilised ligand	1 µM	100%
